In paper PMC3312318 (Biochemistry, 2012):
Ends that are not written are not given here. Oregon Green 488 = Oregon Green 488 fluorophore

Columns and labels:
PICK1 PDZ domain = conditions: in words, ref [39], cited from earlier work
PKCα [1] = assay: In vitro phosphorylation by PKCα; type: biochemical; conditions: in words
Procedure, shortened: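 About 3 μg of purified untagged PICK1 variant was mixed with reaction buffer (Tris pH 7.5, MgCl2, CaCl2), PKC lipid activator, 10 ng PKCα and 2 μCi [γ-32P]ATP, then incubated 30 min at 30 °C. Reactions were stopped on ice with SDS loading buffer and run on SDS-PAGE. 32P and Coomassie bands were quantified, and the phosphorylation/protein density ratio was expressed relative to WT (100%). Mean ± SE, 3–5 experiments.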

PKCα [2] = assay: In vitro phosphorylation by PKCα after preincubation with lipid vesicles; type: biochemical; conditions: with vs without vesicles
Procedure, shortened: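 Purified untagged PICK1 (~3 μg) was preincubated 30 min on ice with 3 μg Folch fraction type I vesicles extruded to 100 nm, or without vesicles. It was then phosphorylated with 10 ng PKCα, PKC lipid activator, Mg2+/Ca2+ Tris reaction buffer (pH 7.5) and 2 μCi [γ-32P]ATP for 30 min at 30 °C. Read-out was 32P band density over Coomassie protein density.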

[3] = target: T1, PICK1 WT (protein interacting with C-kinase 1), rat (rat, UniProt Q9EP80 1-416); assay: fluorescence polarisation
T1 sequence (Q9EP80 whole entry): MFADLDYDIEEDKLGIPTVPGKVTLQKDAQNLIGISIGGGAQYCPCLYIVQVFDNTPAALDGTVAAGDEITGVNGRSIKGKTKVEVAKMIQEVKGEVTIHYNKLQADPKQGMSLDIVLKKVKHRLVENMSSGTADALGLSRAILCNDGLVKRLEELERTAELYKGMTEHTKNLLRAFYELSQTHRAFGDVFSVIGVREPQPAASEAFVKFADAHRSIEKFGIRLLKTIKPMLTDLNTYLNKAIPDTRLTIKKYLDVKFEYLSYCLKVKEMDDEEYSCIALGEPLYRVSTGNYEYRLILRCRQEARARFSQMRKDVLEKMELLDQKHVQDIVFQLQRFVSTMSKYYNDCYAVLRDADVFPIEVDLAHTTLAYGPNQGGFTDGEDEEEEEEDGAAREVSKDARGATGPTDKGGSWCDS

PICK1 S77A, rat [4] = target: T2, PICK1 S77A, rat (rat, UniProt Q9EP80 1-416, S77A); assay: fluorescence polarisation
T2 sequence (Q9EP80 whole entry S77A): as the sequence (Q9EP80 whole entry) above, with S77A counted along it

[5] = target: T3, PICK1 S77D, rat (phosphomimic) (rat, UniProt Q9EP80 1-416, S77D); assay: fluorescence polarisation
T3 sequence (Q9EP80 whole entry S77D): as the sequence (Q9EP80 whole entry) above, with S77D counted along it

[6] = target: T1, PICK1 WT (protein interacting with …); assay: fluorescence polarisation; remark: listed apart in the source
PICK1 S77A, rat [7] = target: T2, PICK1 S77A, rat; assay: fluorescence polarisation; remark: listed apart in the source
[8] = target: T3, PICK1 S77D, rat (phosphomimic); assay: fluorescence polarisation; remark: listed apart in the source

Molecule	Ki [3]	Ki (PICK1 S77A, rat [4])	Ki [5]	also measured
EVRQFTLRHWLKD [DAT C13 V to D]	–	–	–	interaction with the PICK1 PDZ domain (PICK1 PDZ domain; last residue changed to aspartate): disrupts the interaction with the PICK1 PDZ domain
OrG DAT C13: DAT C13 with an additional N-terminal cysteine residue coupled to the fluorophore Oregon Green 488 (C(Oregon Green 488)EVRQFTLRHWLKV)	–	–	–	affinity for the PICK1 PDZ domain (PICK1 PDZ domain): highest affinity reported for the PICK1 PDZ domain
PICK1 A87L: PICK1 mutant (A87L) that cannot accommodate a peptide in the PDZ binding pocket	–	–	–	PKCα phosphorylation compared with PICK1 WT (PKCα [1]; n=3-5): phosphorylated to the same level as WT
PICK1 WT: purified rat PICK1, cleaved from GST with thrombin	–	–	–	fold increase in phosphorylation on addition of lipid vesicles (PKCα [2]): approximately 10 fold; PKCα in vitro phosphorylation (PKCα [1]; SDS-PAGE, 32P autoradiography, n=3): PICK1 is a substrate for PKCα
NPQFVHPILQSAV [PKCα C13 (13 C-terminal residues of human protein kinase Cα)]	49 µM	28 µM	29 µM	–
EVRQFTLRHWLKV [DAT C13 (13 C-terminal residues of the human dopamine transporter)]	1.05 µM	1.5 µM	1.1 µM	–
EGYNVYGIESVKI [GluA2 C13 (13 C-terminal residues of human GluA2)]	7.6 µM	9.8 µM	8.8 µM	–
C(Oregon Green 488)EVRQFTLRHWLKV [OrG DAT C13 (DAT C13 with an additional N-terminal cysteine coupled to Oregon Green 488)]	–	–	–	binding result [6]: binds; binding result (PICK1 S77A, rat [7]): binds; binding result [8]: binds
